Measured values as given in ChEMBL document CHEMBL1949525, “Boranophosphate isoster controls P2Y-receptor subtype selectivity and metabolic stability of dinucleoside polyphosphate analogues” (J Med Chem, 2012).
The source made the active and inactive calls. The rule behind the calls is not given here.

Experiments:
[1] = Stability of the compound assessed as human e-NPP1-mediated hydrolysis at pH 8.5 after 20 mins by HPLC analysis; format: ADME; details: buffer, pH 8.5, 20 min; for Drug degradation: 20 min
How it was run: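 Human NPP1 preparation preincubated 3 min at 37 °C in 1 mM CaCl2, 200 mM NaCl, 10 mM KCl, 100 mM Tris, pH 8.5. Started with 0.2 mM dinucleotide solution (added volume) and stopped after 20 min in ice-cold perchloric acid. Neutralised with KOH, then NMP formation followed by HPLC. Percent substrate hydrolysed is the mean of two experiments run in triplicate.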

P2Y purinoceptor 1 = P2Y purinoceptor 1 (Meleagris gallopavo, UniProt P49652); test: Agonist activity at turkey P2Y purinoceptor 1 expressed in human 1321N1 cells assessed as increase in intracellular calcium concentration by spectrofluorimetry; format: functional, cell-based
P2Y purinoceptor 1, sequence (P49652 whole entry): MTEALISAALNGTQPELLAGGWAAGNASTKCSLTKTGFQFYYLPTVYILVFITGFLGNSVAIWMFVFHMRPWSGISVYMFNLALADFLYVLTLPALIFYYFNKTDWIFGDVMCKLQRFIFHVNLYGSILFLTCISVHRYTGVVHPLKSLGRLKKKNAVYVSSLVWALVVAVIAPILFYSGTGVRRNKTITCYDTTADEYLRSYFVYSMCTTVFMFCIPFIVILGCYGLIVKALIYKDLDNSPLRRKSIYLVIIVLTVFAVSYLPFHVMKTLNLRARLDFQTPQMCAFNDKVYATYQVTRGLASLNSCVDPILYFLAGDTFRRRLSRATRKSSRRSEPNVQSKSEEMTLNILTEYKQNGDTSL

P2Y purinoceptor 2 [2] = biological target: T1, P2Y purinoceptor 2 (Homo sapiens, UniProt P41231); test: Agonist activity at human P2Y purinoceptor 2 expressed in human 1321N1 cells assessed as increase in intracellular calcium concentration by spectrofluorimetry; format: functional, cell-based
T1 sequence (P41231 whole entry): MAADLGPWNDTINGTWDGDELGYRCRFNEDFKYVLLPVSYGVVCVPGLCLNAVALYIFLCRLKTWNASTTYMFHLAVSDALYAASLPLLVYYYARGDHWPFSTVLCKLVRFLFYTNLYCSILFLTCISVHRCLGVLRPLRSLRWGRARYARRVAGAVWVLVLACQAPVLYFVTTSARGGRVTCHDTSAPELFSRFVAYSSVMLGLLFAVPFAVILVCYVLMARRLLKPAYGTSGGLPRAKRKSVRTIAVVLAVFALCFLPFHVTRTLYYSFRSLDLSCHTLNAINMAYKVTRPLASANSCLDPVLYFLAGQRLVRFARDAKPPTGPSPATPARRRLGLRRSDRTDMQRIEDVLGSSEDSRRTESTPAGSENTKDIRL

P2Y purinoceptor 6 = P2Y purinoceptor 6 (Rattus norvegicus, UniProt Q63371); test: Agonist activity at rat P2Y purinoceptor 6 expressed in human 1321N1 cells assessed as increase in intracellular calcium concentration by spectrofluorimetry; format: functional, cell-based; details: read-out: EC50
P2Y purinoceptor 6, sequence (Q63371 whole entry): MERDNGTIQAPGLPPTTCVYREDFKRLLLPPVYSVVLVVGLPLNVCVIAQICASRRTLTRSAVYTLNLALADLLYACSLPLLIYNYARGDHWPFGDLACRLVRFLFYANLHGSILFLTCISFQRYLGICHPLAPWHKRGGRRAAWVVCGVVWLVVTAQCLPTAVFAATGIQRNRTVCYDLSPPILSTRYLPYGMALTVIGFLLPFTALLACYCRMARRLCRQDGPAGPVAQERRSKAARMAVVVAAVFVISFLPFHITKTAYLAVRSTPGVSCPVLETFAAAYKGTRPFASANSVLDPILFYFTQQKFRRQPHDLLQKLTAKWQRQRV
How it was run: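 1321N1 astrocytoma cells lacking endogenous P2Y receptors, stably transfected with turkey P2Y1, human P2Y2, human P2Y4 or rat P2Y6, grown in DMEM with 5% FBS, penicillin/streptomycin and 500 µg/mL G-418. Fura-2-loaded cell suspensions were exposed at 37 °C in 10 mM Hepes-buffered saline, pH 7.4, with 1 mM CaCl2 and 1 mM MgCl2. Peak [Ca2+]i rise by dual-excitation spectrofluorometry across concentrations; EC50 from curve fits; three experiments on separate days per subtype.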

P2Y purinoceptor 2 [3] = biological target: T1, P2Y purinoceptor 2; test: Antagonist activity at human P2Y purinoceptor 2 expressed in human 1321N1 cells assessed as inhibition of UTP-induced increase in intracellular calcium concentration by spectrofluorimetry; format: functional, cell-based
How it was run: (§1)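 Fura-2-loaded 1321N1 transfectants (turkey P2Y1, human P2Y2/P2Y4, rat P2Y6) in Hepes-buffered saline, pH 7.4, at 37 °C. Analogues were tested against equimolar reference agonist: 2-MeS-ADP for P2Y1, UTP for P2Y2/4, UDP for P2Y6. Blockade of the [Ca2+]i rise was followed by dual-excitation spectrofluorometry.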

[4] = biological target: P2Y purinoceptor 1 (Meleagris gallopavo) (UniProt P49652); test: Antagonist activity at turkey P2Y purinoceptor 1 expressed in human 1321N1 cells assessed as inhibition of 2-Sme-ADP-induced increase in intracellular calcium concentration by spectrofluorimetry; format: functional, cell-based; how it was run: as §1
P2Y purinoceptor 1 (Meleagris gallopavo), sequence (P49652 whole entry): as the sequence (P49652 whole entry) above

P2Y purinoceptor 4 [5] = biological target: T2, P2Y purinoceptor 4 (Homo sapiens, UniProt P51582); test: Antagonist activity at human P2Y purinoceptor 4 expressed in human 1321N1 cells assessed as inhibition of UTP-induced increase in intracellular calcium concentration by spectrofluorimetry; format: functional, cell-based; how it was run: as §1
T2 sequence (P51582 whole entry): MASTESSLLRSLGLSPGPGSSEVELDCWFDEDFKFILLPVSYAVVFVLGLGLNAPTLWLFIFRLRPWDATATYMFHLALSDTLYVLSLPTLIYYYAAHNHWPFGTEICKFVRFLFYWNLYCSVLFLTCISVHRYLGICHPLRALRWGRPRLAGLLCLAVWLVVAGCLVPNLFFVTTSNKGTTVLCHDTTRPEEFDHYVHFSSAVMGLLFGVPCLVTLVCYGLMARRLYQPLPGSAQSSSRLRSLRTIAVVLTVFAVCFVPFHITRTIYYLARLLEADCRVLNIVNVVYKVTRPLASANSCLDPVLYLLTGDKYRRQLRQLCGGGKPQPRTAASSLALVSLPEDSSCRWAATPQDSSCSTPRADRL

[6] = biological target: P2Y purinoceptor 6 (Rattus norvegicus) (UniProt Q63371); test: Antagonist activity at rat P2Y purinoceptor 6 expressed in human 1321N1 cells assessed as inhibition of UDP-induced increase in intracellular calcium concentration by spectrofluorimetry; format: functional, cell-based; how it was run: as §1
P2Y purinoceptor 6 (Rattus norvegicus), sequence (Q63371 whole entry): as the sequence (Q63371 whole entry) above

P2Y purinoceptor 4 [7] = biological target: T2, P2Y purinoceptor 4; test: Agonist activity at human P2Y purinoceptor 4 expressed in human 1321N1 cells assessed as increase in intracellular calcium concentration by spectrofluorimetry; format: functional, cell-based; details: read-out: EC50
How it was run: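 1321N1 astrocytoma cells (no endogenous P2Y receptors) stably expressing hP2Y4, grown in DMEM with 5% FBS, penicillin/streptomycin and 500 μg/mL G-418. Fura-2-loaded cell suspensions; compounds applied at various concentrations, 37 °C, 10 mM Hepes-buffered saline pH 7.4 with 1 mM CaCl2/MgCl2. Peak [Ca2+]i rise by dual-excitation fluorometry gives EC50; UTP reference agonist; three experiments on separate days.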

Nc1ncnc2c1ncn2[C@@H]1O[C@H](COP(=O)(O)OP(=O)(O)OP(=O)(O)OP(=O)(O)OP(=O)(O)OC[C@H]2O[C@@H](n3cnc4c(N)ncnc43)[C@H](O)[C@@H]2O)[C@@H](O)[C@H]1O
Stability [1]: Unstable

BP(=O)(OP(=O)(O)OC[C@H]1O[C@@H](n2cnc3c(N)ncnc32)[C@H](O)[C@@H]1O)OP(=O)(O)OP(=O)(O)OC[C@H]1O[C@@H](n2cnc3c(N)ncnc32)[C@H](O)[C@@H]1O.CCCCN(CCCC)CCCC.CCCCN(CCCC)CCCC.CCCCN(CCCC)CCCC.CCCCN(CCCC)CCCC (stereo in doubt; 6B)
EC50 (P2Y purinoceptor 1; read-out: EC50): 4.3 µM | Drug degradation [1]: 2.1%

BP(=O)(OP(=O)(O)OC[C@H]1O[C@@H](n2ccc(=O)[nH]c2=O)[C@H](O)[C@@H]1O)OP(=O)(O)OP(=O)(O)OC[C@H]1O[C@@H](n2ccc(=O)[nH]c2=O)[C@H](O)[C@@H]1O.CCCCN(CCCC)CCCC.CCCCN(CCCC)CCCC.CCCCN(CCCC)CCCC.CCCCN(CCCC)CCCC (stereo in doubt; 7B)
EC50 (P2Y purinoceptor 2 [2]; 1321-n1): Not Active | Drug degradation [1]: 3.5% | EC50 (P2Y purinoceptor 6): 0.98 µM

BP(=O)(OP(=O)(O)OC[C@H]1O[C@@H](n2cnc3c(N)ncnc32)[C@H](O)[C@@H]1O)OP(=O)(O)OP(=O)(O)OC[C@H]1O[C@@H](n2ccc(=O)[nH]c2=O)[C@H](O)[C@@H]1O.CCCCN(CCCC)CCCC.CCCCN(CCCC)CCCC.CCCCN(CCCC)CCCC.CCCCN(CCCC)CCCC (stereo in doubt; 8B) [listing 1 of 2 here]
EC50 (P2Y purinoceptor 2 [2]; read-out: EC50): 64.2 µM | EC50 (P2Y purinoceptor 1; read-out: EC50): 6.9 µM | Drug degradation [1]: 2.1% | EC50 (P2Y purinoceptor 6): 1.92 µM

BP(=O)(OP(=O)(O)OC[C@H]1O[C@@H](n2cnc3c(N)ncnc32)[C@H](O)[C@@H]1O)OP(=O)(O)OP(=O)(O)OC[C@H]1O[C@@H](n2ccc(=O)[nH]c2=O)[C@H](O)[C@@H]1O.CCCCN(CCCC)CCCC.CCCCN(CCCC)CCCC.CCCCN(CCCC)CCCC.CCCCN(CCCC)CCCC (stereo in doubt; 8B) [listing 2 of 2 here]
Activity (P2Y purinoceptor 2 [3]): inactive | Activity [4]: inactive | Activity (P2Y purinoceptor 4 [5]): inactive | Activity [6]: inactive

BP(=O)(OP(=O)(O)OC[C@H]1O[C@@H](n2ccc(=O)[nH]c2=O)[C@H](O)[C@@H]1O)OP(=O)(O)OP(=O)(O)OC[C@H]1O[C@@H](n2cnc3c(N)ncnc32)[C@H](O)[C@@H]1O.CCCCN(CCCC)CCCC.CCCCN(CCCC)CCCC.CCCCN(CCCC)CCCC.CCCCN(CCCC)CCCC (stereo in doubt; 9B) [listing 1 of 2 here]
EC50 (P2Y purinoceptor 2 [2]; 1321-n1): Not Active | EC50 (P2Y purinoceptor 1; read-out: EC50): 0.81 µM | Drug degradation [1]: 3.3% | EC50 (P2Y purinoceptor 6): 11.7 µM

BP(=O)(OP(=O)(O)OC[C@H]1O[C@@H](n2ccc(=O)[nH]c2=O)[C@H](O)[C@@H]1O)OP(=O)(O)OP(=O)(O)OC[C@H]1O[C@@H](n2cnc3c(N)ncnc32)[C@H](O)[C@@H]1O.CCCCN(CCCC)CCCC.CCCCN(CCCC)CCCC.CCCCN(CCCC)CCCC.CCCCN(CCCC)CCCC (stereo in doubt; 9B) [listing 2 of 2 here]
Activity (P2Y purinoceptor 2 [3]): inactive | Activity [4]: inactive | Activity (P2Y purinoceptor 4 [5]): inactive | Activity [6]: inactive

BP(=O)(OC[C@H]1O[C@@H](n2cnc3c(N)ncnc32)[C@H](O)[C@@H]1O)OP(=O)(O)OP(=O)(O)OC[C@H]1O[C@@H](n2cnc3c(N)ncnc32)[C@H](O)[C@@H]1O.CCCCN(CCCC)CCCC.CCCCN(CCCC)CCCC.CCCCN(CCCC)CCCC (stereo in doubt; 10A)
Activity (P2Y purinoceptor 2 [3]): inactive | Activity [4]: inactive | Activity (P2Y purinoceptor 4 [5]): inactive | Activity [6]: inactive

BP(=O)(OC[C@H]1O[C@@H](n2cnc3c(N)ncnc32)[C@H](O)[C@@H]1O)OP(=O)(O)OP(=O)(O)OC[C@H]1O[C@@H](n2cnc3c(N)ncnc32)[C@H](O)[C@@H]1O.CCCCN(CCCC)CCCC.CCCCN(CCCC)CCCC.CCCCN(CCCC)CCCC (stereo in doubt; 10B) [listing 1 of 2 here]
EC50 (P2Y purinoceptor 1; read-out: EC50): 0.8 µM | Drug degradation [1]: 4.4%

BP(=O)(OC[C@H]1O[C@@H](n2cnc3c(N)ncnc32)[C@H](O)[C@@H]1O)OP(=O)(O)OP(=O)(O)OC[C@H]1O[C@@H](n2cnc3c(N)ncnc32)[C@H](O)[C@@H]1O.CCCCN(CCCC)CCCC.CCCCN(CCCC)CCCC.CCCCN(CCCC)CCCC (stereo in doubt; 10B) [listing 2 of 2 here]
Activity (P2Y purinoceptor 2 [3]): inactive | Activity [4]: inactive | Activity (P2Y purinoceptor 4 [5]): inactive | Activity [6]: inactive

BP(=O)(OC[C@H]1O[C@@H](n2ccc(=O)[nH]c2=O)[C@H](O)[C@@H]1O)OP(=O)(O)OP(=O)(O)OC[C@H]1O[C@@H](n2ccc(=O)[nH]c2=O)[C@H](O)[C@@H]1O.CCCCN(CCCC)CCCC.CCCCN(CCCC)CCCC.CCCCN(CCCC)CCCC (stereo in doubt; 11A)
Activity (P2Y purinoceptor 2 [3]): inactive | Activity [4]: inactive | Activity (P2Y purinoceptor 4 [5]): inactive | Activity [6]: inactive

BP(=O)(OC[C@H]1O[C@@H](n2ccc(=O)[nH]c2=O)[C@H](O)[C@@H]1O)OP(=O)(O)OP(=O)(O)OC[C@H]1O[C@@H](n2ccc(=O)[nH]c2=O)[C@H](O)[C@@H]1O.CCCCN(CCCC)CCCC.CCCCN(CCCC)CCCC.CCCCN(CCCC)CCCC (stereo in doubt; 11B)
Drug degradation [1]: 6% | EC50 (P2Y purinoceptor 6): 0.3 µM

BP(=O)(OC[C@H]1O[C@@H](n2cnc3c(N)ncnc32)[C@H](O)[C@@H]1O)OP(=O)(O)OP(=O)(O)OP(=O)(O)OC[C@H]1O[C@@H](n2cnc3c(N)ncnc32)[C@H](O)[C@@H]1O.CCCCN(CCCC)CCCC.CCCCN(CCCC)CCCC.CCCCN(CCCC)CCCC.CCCCN(CCCC)CCCC (stereo in doubt; 12A)
Activity (P2Y purinoceptor 2 [3]): inactive | Activity [4]: inactive | Activity (P2Y purinoceptor 4 [5]): inactive | Activity [6]: inactive

BP(=O)(OC[C@H]1O[C@@H](n2cnc3c(N)ncnc32)[C@H](O)[C@@H]1O)OP(=O)(O)OP(=O)(O)OP(=O)(O)OC[C@H]1O[C@@H](n2cnc3c(N)ncnc32)[C@H](O)[C@@H]1O.CCCCN(CCCC)CCCC.CCCCN(CCCC)CCCC.CCCCN(CCCC)CCCC.CCCCN(CCCC)CCCC (stereo in doubt; 12B) [listing 1 of 2 here]
EC50 (P2Y purinoceptor 2 [2]; read-out: EC50): 64.2 µM | EC50 (P2Y purinoceptor 1; read-out: EC50): 6.9 µM | Drug degradation [1]: 17%

BP(=O)(OC[C@H]1O[C@@H](n2cnc3c(N)ncnc32)[C@H](O)[C@@H]1O)OP(=O)(O)OP(=O)(O)OP(=O)(O)OC[C@H]1O[C@@H](n2cnc3c(N)ncnc32)[C@H](O)[C@@H]1O.CCCCN(CCCC)CCCC.CCCCN(CCCC)CCCC.CCCCN(CCCC)CCCC.CCCCN(CCCC)CCCC (stereo in doubt; 12B) [listing 2 of 2 here]
Activity (P2Y purinoceptor 2 [3]): inactive | Activity [4]: inactive | Activity (P2Y purinoceptor 4 [5]): inactive | Activity [6]: inactive

BP(=O)(OC[C@H]1O[C@@H](n2ccc(=O)[nH]c2=O)[C@H](O)[C@@H]1O)OP(=O)(O)OP(=O)(O)OP(=O)(O)OC[C@H]1O[C@@H](n2ccc(=O)[nH]c2=O)[C@H](O)[C@@H]1O.CCCCN(CCCC)CCCC.CCCCN(CCCC)CCCC.CCCCN(CCCC)CCCC.CCCCN(CCCC)CCCC (stereo in doubt; 13A)
EC50 (P2Y purinoceptor 1; 1321-n1): Not Active | EC50 (P2Y purinoceptor 4 [7]): 9.4 µM | Drug degradation [1]: 3.5% | EC50 (P2Y purinoceptor 6): 36.1 µM

BP(=O)(OC[C@H]1O[C@@H](n2ccc(=O)[nH]c2=O)[C@H](O)[C@@H]1O)OP(=O)(O)OP(=O)(O)OP(=O)(O)OC[C@H]1O[C@@H](n2ccc(=O)[nH]c2=O)[C@H](O)[C@@H]1O.CCCCN(CCCC)CCCC.CCCCN(CCCC)CCCC.CCCCN(CCCC)CCCC.CCCCN(CCCC)CCCC (stereo in doubt; 13B)
EC50 (P2Y purinoceptor 2 [2]; read-out: EC50): 24.6 µM | EC50 (P2Y purinoceptor 4 [7]): 16.8 µM | Drug degradation [1]: 11.3% | EC50 (P2Y purinoceptor 6): 3.9 µM
